Granule exo inh – blocks lytic granule exocytosis; TALL-104 LAMP-1 surface exposure, flow cytometry; cells stimulated with thapsigargin and PMA; inhibition, % at 10 µM; 360,000 tested, 0.66% active; AID 651702;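 active = inhibition above about 55%, limit read from the data; inconclusive = no clear call, values can overlap the other calls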
NTR1 agonist – agonists of human neurotensin receptor NTR1 | activation, % at 20 µM | P30989 | 330,000 tested, 0.17% active | NTR1-U2OS beta-arrestin-GFP spot imaging, agonist mode;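 active = activation at or above 40% of the spot to cytoplasm intensity ratio, with at least 20 cells analyzed; inconclusive = wells under 20 cells, flagged as cytotoxic or low count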
Bfl-1 A1 inh – inhibitors of the anti-apoptotic protein A1, read as caspase activation; caspase activation, % (no concentration beside the values); 330,000 tested, 0.066% active; MEF A1-2A-BIM cells, Caspase-Glo 3/7 luminescence, 3 h; percent of clofoctol response, vehicle zero;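 active = over half of replicate activation scores above 10%, or exactly half above 10 with the replicate mean above 10; inconclusive = replicate mean below 10 yet half the replicates above 10; inactive = over half of replicates below 10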
MC4R antag cAMP – human MC4R antagonism in cAMP assay. P32245. MC4R-expressing cells, MTII-stimulated cAMP, LANCE TR-FRET. inhibition, % at 6.5 µM. 360,000 tested, 0.48% active. AID 540295;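 active = inhibition above its plate's cutoff, the mean of tested wells on that plate plus 3 SD, cut at about 29% in these data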
Target sequence (P32245 whole entry, looked up): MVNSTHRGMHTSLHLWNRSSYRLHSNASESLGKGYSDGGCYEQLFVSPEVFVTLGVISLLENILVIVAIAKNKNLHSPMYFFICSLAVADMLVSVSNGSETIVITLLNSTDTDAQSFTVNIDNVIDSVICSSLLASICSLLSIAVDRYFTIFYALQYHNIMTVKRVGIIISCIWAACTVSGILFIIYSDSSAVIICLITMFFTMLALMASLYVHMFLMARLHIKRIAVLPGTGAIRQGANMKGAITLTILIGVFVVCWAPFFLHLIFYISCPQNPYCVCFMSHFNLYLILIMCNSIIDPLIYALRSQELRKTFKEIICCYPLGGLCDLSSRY
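Assay system: U2OS cells stably expressing human melanocortin 4 receptor (MC4R) / Dosing: 6.5 µM / Timing: compound 30 min, challenge 1 h, detection 1 h / Measured by: Eu-cAMP/anti-cAMP TR-FRET, emission 671 nm / Replicates: singlicate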
MC4R ag barr – activates human MC4R beta-arrestin recruitment; U2OS MC4R beta-arrestin complementation, luminescence; percent of melanotan II response, DMSO zero; activation, % at 8.9 µM; 360,000 tested, 0.98% active;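 active = activation above a per-plate cutoff, the mean activation of sample wells on that plate plus 3 SD, cut at about 8% in these data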
sPLA2-III inh – Blocks human group III sPLA2 activity; Q9NZ20; QFRET BODIPY PC-A2 liposome hydrolysis, fluorescence; inhibition, % at 12.2 µM; 370,000 tested, 0.56% active; AID 743126;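 active = inhibition above mean plus 3 SD of compounds lying within the high and low control bounds, cut at about 19% in these data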
hGIII sPLA2 conf – human GIII-sPLA2 inhibition, confirmation. shares compounds with sPLA2-III inh. recombinant hGIII-sPLA2, BODIPY PC-A2 QFRET fluorescence. inhibition, % at 12.2 µM. 2,000 tested, 34% active;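 active = mean inhibition across triplicates above the hit cutoff set in the earlier primary screen, cut at about 19% in these data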
BODIPY interf – optically interferes with 535nm fluorescence in sPLA2 counter-screen | shares compounds with sPLA2-III inh | BODIPY FL product fluorescence interference, QFRET | inhibition, % at 12.2 µM | 2,000 tested, 8.5% active;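 active = average inhibition above the solvent-only control mean plus 3 SD, cut at about 6% in these data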
BODIPY interf DR – counter-screen for HGIII-sPLA2 inhibitors: 535nm fluorescence interference, dose response; shares compounds with sPLA2-III inh; BODIPY FL product fluorescence interference, cell-free; IC50, µM; 240 tested, under 10 active;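 active = IC50 at or below 10 µM; inactive = IC50 above 10 µM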
Numbers stand for hits; . = inactive; ? = inconclusive; / = no result shown. This is a sample that favours compounds with a hit; in the whole collection about 2.5% have one here.

SMILES	Granule exo inh	NTR1 agonist	Bfl-1 A1 inh	MC4R antag cAMP	MC4R ag barr	sPLA2-III inh	hGIII sPLA2 conf	BODIPY interf	others
CNc1ccc(Br)cc(C(=O)/C=C/c2ccc(OC)cc2OC)c1=O	.	.	.	.	.	.	/	/
C=CCCC1CN(Cc2ccc(OC)cc2)S(=O)(=O)c2c(Oc3ccc(F)cc3OC)cccc2O1 (stereo unspecified)	/	/	/	/	/	.	/	/
O=C(O)C(C/C(=N/O)c1ccc(Br)cc1)P(=O)(c1ccccc1)c1ccccc1 (stereo unspecified)	.	.	.	.	.	21	.	.
CC(C)(CO)Cc1cc(C(C)(C)C)c(O)c(C(C)(C)C)c1	.	.	.	.	.	19.9	.	.
Cc1cc(NC(=O)CSc2nc(-c3cccs3)cc(C(F)(F)F)n2)no1	.	.	.	.	.	.	/	/
O=[N+]([O-])c1ccccc1/C=N/n1c(-c2ccccc2)n[nH]c1=S	.	.	.	.	.	19.8	28.5	.
COc1ccc(C(=O)NC(=S)NNC(=O)[C@H]2C[C@@H]2c2ccccc2)cc1OC	.	.	.	.	.	21	40	.	BODIPY interf DR=.
COc1ccc(Cc2noc(-c3ccc([N+](=O)[O-])cc3)n2)cc1OC	.	.	.	.	.	21	.	.
NC(COCc1ccccc1)c1csc(Nc2nccc(C(F)(F)F)n2)n1 (stereo unspecified)	.	/	/	.	.	.	/	/
O=C1/C(=C/c2ccccn2)SC(=S)N1Nc1ncc(C(F)(F)F)cc1Cl	.	/	/	.	.	21	32	.	BODIPY interf DR=.
COc1cccc(-n2c(N)c(C#N)c3ccc([N+](=O)[O-])cc3c2=O)c1	/	.	.	/	/	26	.	.
COc1cccc(-c2nc(-c3ccccc3)c3ccc(Cl)cc3n2)c1	.	/	/	/	/	20	.	.
CCc1ccc(S(=O)(=O)/N=C2\C=C(Nc3cccc(C(=O)O)c3)C(=O)c3ccccc32)cc1	.	.	.	.	.	.	/	/
CC(=O)c1ccc(-n2nnnc2SCC(=O)Nc2sc(C)c(C)c2C#N)cc1	.	.	.	.	.	19	.	.
CC(C)Sc1cc(N2CCCC2)nc(-c2ccccc2Cl)n1	.	.	.	.	.	22	.	.
Oc1ccc(/C=C/c2ccccc2F)c2cccnc12	/	/	/	/	/	28	.	9.6
N#Cc1c2c(c[nH]c1=O)CCN2Cc1ccccc1	.	.	.	.	.	20	.	.
C=CCn1c(COc2ccccc2)nnc1SCC(=O)c1ccc(-c2ccccc2)cc1	/	/	/	/	/	.	/	/
CC1(C(=O)NS(=O)(=O)c2ccccc2OC(F)(F)F)CCN1C(=O)c1ccccc1 (stereo unspecified)	.	/	/	.	.	.	/	/
CCCc1nc2ccc(N)cc2c(=O)n1Cc1ccccc1Cl	.	.	.	.	.	.	/	/
Cn1c(CSCc2ccccc2)n[nH]c1=S	.	.	.	.	.	32	.	.
COCCCNC(=O)CN(Cc1ccc(Cl)cc1)S(C)(=O)=O	.	.	.	.	.	21	.	.
CC(C)CN(C(=O)C1CC1)c1c(N)n(Cc2ccccc2)c(=O)[nH]c1=O	.	.	.	.	.	.	/	/
COC(=O)C(NC(C)=O)(Nc1ccc(C)cn1)C(F)(F)F (stereo unspecified)	.	.	.	.	.	19.6	.	.
O=C(COc1ccc(Cl)cc1Cl)Nc1ccc(Cl)cn1	.	.	.	.	.	.	/	/
SMILES	Granule exo inh	NTR1 agonist	Bfl-1 A1 inh	MC4R antag cAMP	MC4R ag barr	sPLA2-III inh	hGIII sPLA2 conf	BODIPY interf	others
CCOc1ccc(CCN2C(=S)N([C@@H](Cc3ccc(O)cc3)CN3CCC[C@@H]3CN3C(=S)NC[C@@H]3Cc3ccccc3)C[C@@H]2Cc2ccc(O)cc2)cc1	.	/	/	/	/	.	/	/
OCC(CCc1c[nH]c2ccccc12)c1c[nH]c2ccccc12 (stereo unspecified)	/	/	/	/	/	35	.	10
O=C1c2cccc([N+](=O)[O-])c2C(=O)N1C1CCCCC1	.	.	.	.	.	.	/	/
CCc1c(C(=O)Nc2cc(C)cc(C)c2)[nH]c(C)c1C(C)=O	.	.	.	.	.	.	/	/
CCC(C)NC(=O)CCSc1ccc(C)cc1 (stereo unspecified)	.	.	.	.	.	19	.	.
COC(=O)c1c(NC(=S)Nc2cc(OC)c(Cl)cc2OC)sc2c1CCCCC2	.	.	.	.	.	25	26	11
CC(COc1cc(F)cc(C#N)c1)CN1CCC(C(O)(c2ccccc2)c2ccccc2)CC1 (stereo unspecified)	/	/	/	/	/	.	/	/
COc1cc(C=NCC2OCCc3ccccc32)cc(OC)c1 (stereo unspecified)	.	.	.	.	.	20	.	.
NC(=S)N/N=C1\CC(c2ccc3c(c2)OCCO3)Oc2ccc(F)cc21 (stereo unspecified)	.	.	.	.	.	21	.	.
COc1ccc2nc(Nc3ccc4c(c3)OCO4)sc2c1	.	.	.	.	.	86	.	.
CCCCCC[C@@H](CCCc1ccccc1OC)CN(CCCC)S(C)(=O)=O	/	/	/	/	/	.	/	/
CC(=O)Nc1ccc(NC(=O)CNC(=O)c2sc3ccccc3c2Cl)cc1	.	.	.	.	.	.	/	/
O=C(OCc1ccccc1)C1=NNC2C(=O)N(c3ccccc3)C(=O)C12 (stereo unspecified)	.	.	.	.	.	23	.	.
Cc1nc([N+](=O)[O-])cn1CC(Cl)Cn1cc([N+](=O)[O-])nc1C	/	/	/	/	/	.	/	/
CCOC(=O)c1cc(-c2csc(Nc3ccccc3Cl)n2)on1	.	.	.	.	.	.	/	/
O=C(CSc1nc2ccccc2s1)NNC(=S)Nc1ccc(Cl)cc1	.	.	?	.	.	26	.	.
Cc1cccc(C)c1NC(=O)c1cccc2c1-c1ccccc1C2=O	.	.	.	.	.	22	.	.
CCN(Cc1ccccc1)C(=O)CSc1ncn[nH]1	.	.	.	.	.	.	/	/
COc1ccc2nc(Nc3nc4cc5c(cc4s3)OCO5)sc2c1	.	.	.	.	.	23	37	.	BODIPY interf DR=.
O=C(CSc1nnc(NC(=O)C2CC(=O)N(c3ccc(F)cc3)C2)s1)NCc1ccco1 (stereo unspecified)	.	.	.	.	.	.	/	/
CCOC(=O)c1cnn(-c2ccccc2)c1NC(=O)CN1CCCCC1	.	.	.	.	.	21	.	.
COc1ccc2c(-c3ccccc3)cc(SCC(N)=O)nc2c1	.	.	.	.	.	20	.	.
